Screens deposited in PubChem by several laboratories.
DNA FID counter: fluorescent intercalator displacement, NS3 helicase counter-screen; DNA fluorescent intercalator displacement, fluorescence; inhibition, % at 7.9 µM; actives 0.17% (n = 290,000); in the data active = inhibition above about 37%;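 note: higher means more ethidium bromide displaced from hairpin DNA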
TRPC6 activator: activators of mouse TRPC6 channel. AID 2550. B-score at 10 µM. HEK293-TRPC6 membrane potential dye fluorescence; stronger effect = higher value. actives 0.13% (n = 310,000). Q61143;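 active = B-score of the integrated fluorescence ratio above library mean plus 3 SD, and starting fluorescence ratio within library mean plus 5 SD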;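 note: higher score means more depolarization so channel activation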
TRPC4 inh: inhibitors of mouse TRPC4 channel. actives 0.39% (n = 300,000). HEK293 TRPC4beta/mu-opioid, DAMGO-evoked Fluo4 calcium flux; stronger effect = lower value. AID 2247. B-score at 10 µM. Q9QUQ5;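 active = B-score over 3 SD under the library average, no early fluorescence shift, positive overall ratio signal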
Target sequence (Q9QUQ5 whole entry, looked up): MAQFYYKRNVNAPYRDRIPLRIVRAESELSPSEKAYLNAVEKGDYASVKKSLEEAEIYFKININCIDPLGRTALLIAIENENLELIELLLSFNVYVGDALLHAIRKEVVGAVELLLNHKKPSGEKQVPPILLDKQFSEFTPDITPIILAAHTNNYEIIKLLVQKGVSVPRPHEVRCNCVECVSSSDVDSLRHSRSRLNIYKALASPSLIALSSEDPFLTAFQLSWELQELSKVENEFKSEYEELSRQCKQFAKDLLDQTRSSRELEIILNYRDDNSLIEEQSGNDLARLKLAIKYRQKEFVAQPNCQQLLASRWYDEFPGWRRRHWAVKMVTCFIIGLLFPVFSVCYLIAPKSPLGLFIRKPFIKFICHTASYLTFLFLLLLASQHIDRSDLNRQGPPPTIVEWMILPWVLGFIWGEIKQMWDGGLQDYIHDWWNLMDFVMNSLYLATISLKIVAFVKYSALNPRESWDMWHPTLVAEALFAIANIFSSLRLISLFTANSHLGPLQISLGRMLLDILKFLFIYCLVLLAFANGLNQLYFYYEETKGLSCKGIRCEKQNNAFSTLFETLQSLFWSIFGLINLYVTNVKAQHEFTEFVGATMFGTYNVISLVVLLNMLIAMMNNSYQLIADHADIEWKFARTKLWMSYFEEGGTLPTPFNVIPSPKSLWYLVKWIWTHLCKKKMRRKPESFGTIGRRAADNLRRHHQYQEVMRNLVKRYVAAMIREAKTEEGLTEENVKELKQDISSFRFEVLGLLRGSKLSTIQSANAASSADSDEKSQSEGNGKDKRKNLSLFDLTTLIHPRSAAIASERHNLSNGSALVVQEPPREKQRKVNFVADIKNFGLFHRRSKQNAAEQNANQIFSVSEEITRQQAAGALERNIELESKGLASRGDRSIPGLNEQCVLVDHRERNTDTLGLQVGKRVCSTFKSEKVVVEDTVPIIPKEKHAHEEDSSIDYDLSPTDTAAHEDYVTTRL
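material = TRPC4beta/mu-opioid receptor HEK293 cell line | probe or stimulus = sequential submaximal and maximal DAMGO stimulation | compound dosing = one concentration per compound | measured by = Fluo4 Ca2+ flux fluorescence | evaluation = integrated fluorescence ratio relative to baseline, converted to per-well B score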
TRPC4 PAM: allosteric potentiators of mouse TRPC4 channel. AID 2227. B-score at 10 µM. actives 0.42% (n = 310,000). HEK293 TRPC4beta/mu-opioid, DAMGO EC20, Fluo-4 Ca2+ flux; stronger effect = higher value;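 active = B-score of calcium response area above 5 SD of library B-scores, with initial fluorescence ratio within 5 SD of library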
TRPC6 inhibitor: mouse TRPC6 channel inhibition; B-score at 10 µM; actives 1.1% (n = 310,000); HEK293-TRPC6, membrane potential dye, ACh-evoked depolarization; stronger effect = lower value; Q61143; AID 2553;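 active = B-score under library mean minus 3 SD, initial fluorescence not abnormally high, positive integrated signal ratio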;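 note: B-score derived from integrated fluorescence ratio over the kinetic read; more negative B-score means stronger inhibition of depolarization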
TRPC4 act: TRPC4 (mouse) channel activation; HEK293 TRPC4beta/mu-opioid, Fluo4 calcium fluorescence; stronger effect = higher value; B-score at 10 µM; actives 0.49% (n = 310,000); AID 2237;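 active = B-score above 5 SD of library B-scores, and initial fluorescence ratio not above library mean plus 5 SD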;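 note: positive B-score marks a calcium rise read as TRPC4 activation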
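Test system: HEK293 cells stably co-expressing mouse TRPC4beta and mu-opioid receptor | Schedule: Fluo4 dye loading 45 min at room temperature, 110 s recording | Measured by: Kinetic Fluo4 calcium fluorescence, 5 s baseline at 1 Hz | Evaluation: B score of integrated ratio | Controls: Buffer (low) and maximal DAMGO (high)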
Each line names hits and unclear results; the compound was inactive in the other large screens. Sampled rows, rich in hits. Any-hit rate of the full collection: about 2.3%.

Cc1cccc(Cn2c(SCCN3CCCCC3)nc3c2c(=O)[nH]c(=O)n3C)c1	TRPC6 inhibitor -5.7 (no result: DNA FID counter)
FC(F)(F)c1cnc(N2CCN(C(=S)NCc3ccccc3)CC2)c(Cl)c1	none
COc1ccc(S(=O)(=O)Nc2c(O)ccc3ccccc23)cc1OC	none (no result: DNA FID counter)
COc1ccc(C[C@H]2CN3C(=NC[C@@H]3Cc3ccccc3)N2CCNC(=O)CCC2CCCCC2)cc1	TRPC4 act 60
O=C(CN1C(=O)c2ccccc2C1=O)Nc1ccccc1C(F)(F)F	none
COc1cccc(OC)c1C(=O)Nc1ccccc1N1CCCCC1	none
Cc1cccc(-c2nnc(SCc3nc4ccccc4[nH]3)n2Cc2ccco2)c1	TRPC4 inh -7
CC(=O)c1ccc(OCC(O)CN2CCOCC2)cc1 (configuration not stated)	none
CCCn1ncc(CN2CCC(Cc3cccc(F)c3)(C(=O)OCC)CC2)c1C	none
Cc1cc(Nc2cccc(Br)c2)c2ccccc2n1	none (no result: DNA FID counter)
CCC(C(=O)NC(CC(=O)O)c1ccc(Cl)cc1)c1ccccc1 (configuration not stated)	none
O/N=C/Cc1[nH]c2ccccc2c1-c1ccccc1	TRPC4 inh -5
CCn1nnc(NC(=O)c2ccco2)n1	none
COC(=O)NCC(c1ccc2c(c1)OCO2)N1CCN(c2ccccc2)CC1 (configuration not stated)	TRPC4 act 169
CC(C)Oc1ccccc1OCCN(C)C	none
Cc1ccc2oc(=O)c3cc(C(=O)NCCCN4CCCC(C)C4)sc3c2c1 (configuration not stated)	DNA FID counter 39
Cc1ccc(CNC(=O)c2ccc(CNS(=O)(=O)c3ccc4c(c3)C(C)(C)C(=O)N4C)cc2)o1	none
N=c1c(C(=O)NCc2ccc(F)cc2)cc2c(=O)n3ccccc3nc2n1Cc1ccco1	TRPC4 PAM 15
COc1ccc(-n2cc(CN3CCC(OC)CC3)c(-c3cccc(F)c3)n2)cc1	none
CSC1=NC2(CCCCC2)C2=C(CCCC2)N1	TRPC4 inh -6
N#Cc1ccc(OCC(O)CN2CCN(c3ncc(C(F)(F)F)cc3Cl)CC2)cc1 (configuration not stated)	TRPC4 PAM 25
O=C(O)c1nn(CC(=O)N2CCCCCC2)c(=O)c2ccccc12	none
CCN(CC)CCNC(=O)c1cc2c(-c3ccc(Cl)cc3)nn(C)c2s1	none
Cc1ccccc1NCC(=O)N/N=C/c1c[nH]c2ccccc12	none
Cc1ccc(C(=O)NNC(=S)NC(=O)COc2ccccc2)cc1	TRPC4 act 119
Cc1nn(-c2ccccc2)c(Cl)c1/C=N/Nc1ccc(S(=O)(=O)Nc2ccccc2C(=O)O)cc1[N+](=O)[O-]	TRPC4 inh -6
CCOc1ccc(OCc2ccc(C(=O)N3CCCC3)o2)cc1	none
COC(=O)c1cccc(NC(=S)Nc2cccc(Cl)c2Cl)c1	TRPC4 inh -6
Cc1cc(C)c(OCCCCN(C)C)c(Br)c1	none
COc1ccccc1OCCCCN1CCN(C(c2ccccc2)c2ccccc2)CC1	none
COC(=O)c1cccc2c1-c1ccccc1/C2=N\NC(N)=O	none
COc1cc(N2N=C(c3ccccc3)CC2c2ccccc2)c(C=O)cc1C=O (configuration not stated)	none
O=C(Nc1cccc(Cl)c1N1CCCC1)c1ccc([N+](=O)[O-])o1	none
Cc1nc(N2CCN(c3ccccn3)CC2)c2c(C)c(C(=O)N3CCN(c4ccccc4F)CC3)sc2n1	TRPC4 inh -9
CC(C)CCn1c(N2CCN(c3cccc(Cl)c3)CC2)nc2c1c(=O)[nH]c(=O)n2C	TRPC4 PAM 16
CCCc1ccc(OCc2ccc(C(=O)N3CCCC3)o2)cc1	TRPC4 PAM 26
CCN1C(N(C)CCc2cccs2)=N[C@@H](c2ccccc2)C(C(=O)OC)=C1C	TRPC4 inh -5
Cc1nnc(C)c2c(C)n(-c3ccc(Br)cc3)c(C)c12	none
Cc1cc(C(=O)N2CCN(c3ccc([N+](=O)[O-])cc3)CC2)n[nH]1	none
O=C(CN1CCCCCC1)N1c2ccccc2Sc2ccccc21	TRPC4 inh -7
COc1ccc(NC(=O)C2CCN(S(=O)(=O)c3cccc4nonc34)CC2)c(OC)c1	none
CN(C)CCSc1nc(-c2ccccc2)nc2c1CCCC2	TRPC4 PAM 20, TRPC4 act 68
Cc1cc(Br)cc2c1NC(=O)C2(c1c(C)n(C)n(-c2ccccc2)c1=O)c1c(C)n(C)n(-c2ccccc2)c1=O	none
O=C(NC1CCCN(Cc2ccc(Cl)cc2)C1)c1c(F)ccc(F)c1F (configuration not stated)	none
CCCn1c(SCC(=O)NNC(=O)c2ccccc2)nnc1-c1cccnc1	none
CC(C)(C)n1cnc2cc(NC(=O)c3ccc(Cl)cc3)ccc21	none
C=CCc1cc(C)ccc1OCCn1ccnc1	none
CC1=NN(c2ccccc2)C(=O)/C1=C/c1c(O)n(-c2ccc(F)c(Cl)c2)[nH]c1=O	DNA FID counter 41, TRPC4 inh -8
CCOC(=O)c1sc2nc(C)nc(NCc3ccc(F)cc3)c2c1C	none
Cc1cc(NC(=O)Nc2cccc(Cl)c2)n(-c2ccccn2)n1	TRPC6 inhibitor -5.2
CN(C)CCCN(C(=O)c1ccc(S(=O)(=O)N2CCCCCC2)cc1)c1nc2c(F)cccc2s1	TRPC4 inh -6, TRPC4 act 54
CN(C(=O)c1cc(-c2ccccc2)on1)C1CCCCC1	none
O=C(CN1C(=O)S/C(=C\c2ccccc2)C1=O)Nc1cc([N+](=O)[O-])ccc1O	DNA FID counter 43
CCOc1ccccc1CN1CCN(Cc2cccc3nonc23)CC1CCO (configuration not stated)	TRPC4 inh -6
CCN1CCN(S(=O)(=O)c2c(C)cc(C)cc2C)CC1	TRPC4 PAM 21
COCCn1c(=N)c(C(=O)NCc2ccco2)cc2c(=O)n3ccccc3nc21	none (no result: TRPC6 activator, TRPC4 inh, TRPC4 PAM, TRPC6 inhibitor, TRPC4 act)
COC(=O)C1CC(Cl)CN1c1ncc(C(F)(F)F)cc1Cl (configuration not stated)	TRPC4 PAM 11
CSCCC(NC(=O)c1ccco1)C(=O)OC(C)C(=O)NC(=O)NC1CCCCC1 (configuration not stated)	TRPC4 act 70
COc1ccc(C(C(=O)NC2CCCCC2)N(C(=O)c2ccco2)c2ccccc2C(C)=O)cc1 (configuration not stated)	none
